Source: ChEMBL document CHEMBL3792374, “Discovery of a ring-opened derivative of 3-n-butylphthalide bearing NO/H2S-donating moieties as a potential anti-ischemic stroke agent” (Eur J Med Chem, 2016)
Calls of active or inactive are those of the source. The rule behind the calls is not given here.

How the values were obtained:
[1] = Antiplatelet activity in rabbit platelet-rich plasma assessed as inhibition of ADP-induced platelet aggregation preincubated for 5 mins followed by addition of ADP measured within 5 mins by Borns turbidimetric method; format: functional; details: Oryctolagus cuniculus
Procedure, shortened: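 Platelet-rich plasma from citrated rabbit carotid blood was preincubated in duplicate at 37 °C for 5 min with compound at 0.1, 0.2, 0.4, 0.8 or 1.6 mM. ADP-induced aggregation was then recorded turbidimetrically, as maximal light transmission within 5 min. Inhibition was calculated versus vehicle control, and IC50 values were derived. Mean ± SD, n = 6, ANOVA/Tukey.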

[2] = Induction of nitric oxide release in potassium phosphate buffer at pH 7.4 at 0.1 mM after 90 mins by Griess assay; format: physicochemical; details: pH 7.4, 1.5 h, 100 µM
Procedure, shortened: (§1)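 Compound (0.1 mM) in PBS pH 7.4 containing 2% DMSO and 5.0 mM L-cysteine was held at 37 °C for 15–300 min. Samples were taken every 15 min up to 120 min, then every 30 min. Each sample was reacted with Griess reagent for 10 min at 37 °C and absorbance read at 540 nm. Nitrite was quantified from a nitrite standard curve. Means reported; intra-group variation <10%.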

[3] = Antiplatelet activity in rabbit platelet-rich plasma assessed as inhibition of ADP-induced platelet aggregation at 0.1 mM preincubated for 5 mins followed by addition of ADP measured within 5 mins by Borns turbidimetric method; format: functional; details: Oryctolagus cuniculus
Procedure, shortened: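 Rabbit carotid blood was citrated (3.8%, 9:1). PRP was obtained at 500 g for 10 min and PPP at 3000 g for 10 min. PRP was preincubated in duplicate for 5 min at 37 °C with 0.1 mM compound, plus carboxy-PTIO or BSS where indicated. ADP was then added and maximal light transmission recorded within 5 min, within 3 h of blood collection. Inhibition % was calculated versus control. Mean ± SD of three independent experiments.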

[4] = Induction of nitric oxide release in potassium phosphate buffer at pH 7.4 at 0.1 mM after 105 mins by Griess assay; format: physicochemical; details: pH 7.4, 1.75 h, 100 µM; procedure, shortened: as §1
[5] = Induction of nitric oxide release in potassium phosphate buffer at pH 7.4 at 0.1 mM after 180 mins by Griess assay; format: physicochemical; details: pH 7.4, 3 h, 100 µM; procedure, shortened: as §1
[6] = Induction of nitric oxide release in potassium phosphate buffer at pH 7.4 at 0.1 mM after 15 mins by Griess assay; format: physicochemical; details: pH 7.4, 0.25 h, 100 µM; procedure, shortened: as §1
[7] = Induction of nitric oxide release in potassium phosphate buffer at pH 7.4 at 0.1 mM after 30 mins by Griess assay; format: physicochemical; details: pH 7.4, 0.5 h, 100 µM; procedure, shortened: as §1
[8] = Induction of nitric oxide release in potassium phosphate buffer at pH 7.4 at 0.1 mM after 75 mins by Griess assay; format: physicochemical; details: pH 7.4, 1.25 h, 100 µM; procedure, shortened: as §1
[9] = Induction of nitric oxide release in potassium phosphate buffer at pH 7.4 at 0.1 mM after 45 mins by Griess assay; format: physicochemical; details: pH 7.4, 0.75 h, 100 µM; procedure, shortened: as §1
Liver [10] = experiment: Induction of hydrogen sulfide release in rat liver homogenate at 100 uM after 30 mins by microplate reader method (reference value: 1.03 to 1.21%); format: functional, tissue-based
Procedure, shortened: (§2)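 Compound was incubated at 37 °C for 0–90 min with fresh rat liver homogenate. The reaction was stopped with 1% zinc acetate and 10% trichloroacetic acid. N,N-dimethyl-p-phenylenediamine sulfate in 7.2 M HCl and FeCl3 in 1.2 M HCl were added, and absorbance was read at 670 nm after 10 min. Values were calculated against an NaHS standard curve as cumulative % conversion to H2S, n = 6.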

[11] = Induction of nitric oxide release in potassium phosphate buffer at pH 7.4 at 0.1 mM after 120 mins by Griess assay; format: physicochemical; details: pH 7.4, 2 h, 100 µM; procedure, shortened: as §1
[12] = Induction of nitric oxide release in potassium phosphate buffer at pH 7.4 at 0.1 mM after 150 mins by Griess assay; format: physicochemical; details: pH 7.4, 2.5 h, 100 µM; procedure, shortened: as §1
Liver [13] = experiment: Induction of hydrogen sulfide release in rat liver homogenate at 100 uM after 15 mins by microplate reader method (reference value: 1.03 to 1.21%); format: functional, tissue-based; procedure, shortened: as §2
[14] = Induction of nitric oxide release in potassium phosphate buffer at pH 7.4 at 0.1 mM after 60 mins by Griess assay; format: physicochemical; details: pH 7.4, 1 h, 100 µM; procedure, shortened: as §1
Liver [15] = experiment: Induction of hydrogen sulfide release in rat liver homogenate at 100 uM after 90 mins by microplate reader method (reference value: 1.03 to 1.21%); format: functional, tissue-based; procedure, shortened: as §2
Liver [16] = experiment: Induction of hydrogen sulfide release in rat liver homogenate at 100 uM after 60 mins by microplate reader method (reference value: 1.03 to 1.21%); format: functional, tissue-based; procedure, shortened: as §2
[17] = Induction of nitric oxide release in potassium phosphate buffer at pH 7.4 at 0.1 mM after 300 mins by Griess assay; format: physicochemical; details: pH 7.4, 5 h, 100 µM; procedure, shortened: as §1
[18] = Induction of nitric oxide release in potassium phosphate buffer at pH 7.4 at 0.1 mM after 240 mins by Griess assay; format: physicochemical; details: pH 7.4, 4 h, 100 µM; procedure, shortened: as §1
Rattus norvegicus [19] = experiment: Neuroprotective activity in Sprague-Dawley rat model of transient middle cerebral artery occlusion stroke model assessed as neurological deficit at 80 mg/kg administered via oral gavage for 7 days after ischemia onset measured 24 hrs after middle cerebral artery occlusion by Longa's method; format: functional, organism-based; details: in the assay text read “before ischemia onset” for “after ischemia onset”
Procedure, shortened: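 Male SD rats (280–320 g) received daily gavage for 7 days, with 0.5% CMC-Na as vehicle. Two hours after the last dose they underwent 2 h MCAO with reperfusion under chloral hydrate anesthesia; core temperature was held at 37 °C. Neurological deficit was scored blinded by Longa's method 24 h after reperfusion, between 10 and 11 a.m. Kruskal–Wallis test followed by Mann–Whitney U test.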

Rattus norvegicus [20] = experiment: Antioxidant activity in Sprague-Dawley rat brain tissue model of transient middle cerebral artery occlusion stroke model assessed as increase in glutathione peroxidase levels per mg of protein at 80 mg/kg […] measured 24 hrs after reperfusion by DTNB assay relative to control; format: functional
Rattus norvegicus [21] = experiment: Antioxidant activity in Sprague-Dawley rat brain tissue model of transient middle cerebral artery occlusion stroke model assessed as increase in superoxide dismutase levels per mg of protein at 80 mg/kg […] measured 24 hrs after reperfusion by nitroblue tetrazolium assay relative to control; format: functional

SMILES | IC50 [1] [µM] | Activity [2] [µM] | inhibition at 100 µM [3] [%] | Activity [4] [µM] | Activity [5] [µM] | Activity [6] [µM] | Activity [7] [µM] | Activity [8] [µM] | Activity [9] [µM] | Activity (Liver [10]) [%] | Activity [11] [µM] | Activity [12] [µM] | Activity (Liver [13]) [%] | Activity [14] [µM] | Activity (Liver [15]) [%] | Activity (Liver [16]) [%] | Activity [17] [µM] | Activity [18] [µM] | also measured
CCCCC(OC(=O)CN1CCN(CCCCCCOc2ccc(-c3cc(=S)ss3)cc2)CC1)c1ccccc1C(=O)Oc1ccc(/C=C/C(=O)OCCCCO[N+](=O)[O-])cc1OC (racemic) | 390 | 4.8 | 19.7 | 5.1 | 5.48 | 1.45 | 2 | 4.4 | 3.09 | 1.05 | 5.3 | 5.46 | 0.95 | 4 | 1.82 | 1.81 | 5.56 | 5.51 | 
CCCCC(OC(=O)CN1CCN(CCOc2ccc(-c3cc(=S)ss3)cc2)CC1)c1ccccc1C(=O)Oc1ccc(/C=C/C(=O)OCCCCCCO[N+](=O)[O-])cc1OC (racemic) | 210 | 8.14 | 19.7 | 8.64 | 9.29 | 2.37 | 4.21 | 7.84 | 5.98 | 2.83 | 8.76 | 9.25 | 2.62 | 6.58 | 3.82 | 3.74 | 9.57 | 9.44 | 
CCCCC(OC(=O)CN1CCN(CCCCCCOc2ccc(-c3cc(=S)ss3)cc2)CC1)c1ccccc1C(=O)Oc1ccc(/C=C/C(=O)OCCO[N+](=O)[O-])cc1OC (racemic) | 430 | 5.97 | 19.7 | 6.41 | 7.47 | 1.96 | 3.17 | 5.53 | 4.13 | 1.73 | 6.88 | 7.28 | 1.6 | 4.98 | 2.41 | 2.39 | 7.51 | 7.51 | 
CCCCC(OC(=O)CN1CCN(CCCCOc2ccc(-c3cc(=S)ss3)cc2)CC1)c1ccccc1C(=O)Oc1ccc(/C=C/C(=O)OCCCCCCO[N+](=O)[O-])cc1OC (racemic) | 320 | 4.68 | 19.7 | 4.98 | 5.31 | 1.17 | 2.24 | 4.36 | 3.26 | 0.92 | 5.09 | 5.3 | 0.75 | 4 | 1.35 | 1.33 | 5.38 | 5.33 | 
CCCCC(OC(=O)CN1CCN(CCCCCCOc2ccc(-c3cc(=S)ss3)cc2)CC1)c1ccccc1C(=O)Oc1ccc(/C=C/C(=O)OCCCCCCO[N+](=O)[O-])cc1OC (racemic) | 190 | 9.11 | 19.7 | 9.58 | 10.14 | 3.01 | 5.45 | 8.28 | 6.09 | 2.83 | 10.01 | 10.12 | 2.53 | 7.88 | 3.32 | 3.3 | 10.22 | 10.18 | 
CCCCC(OC(=O)CN1CCN(CCCCOc2ccc(-c3cc(=S)ss3)cc2)CC1)c1ccccc1C(=O)Oc1ccc(/C=C/C(=O)OCCCCO[N+](=O)[O-])cc1OC (racemic) | 360 | 7.45 | 19.7 | 8.3 | 8.34 | 2.1 | 3.86 | 7.04 | 4.58 | 1.85 | 8.37 | 8.32 | 1.74 | 6.13 | 2.72 | 2.71 | 8.37 | 8.25 | 
CCCCC(OC(=O)CN1CCN(CCCOc2ccc(-c3cc(=S)ss3)cc2)CC1)c1ccccc1C(=O)Oc1ccc(/C=C/C(=O)OCCCCO[N+](=O)[O-])cc1OC (racemic) | 430 | 2.56 | 19.7 | 2.98 | 3.23 | 0.91 | 1.27 | 2.36 | 1.89 | 0.83 | 3.18 | 3.25 | 0.65 | 2.22 | 1.23 | 1.21 | 3.32 | 3.32 | 
CCCCC1OC(=O)c2ccccc21 (stereo not drawn) [RAC-3-N-BUTYLPHTHALIDE] | 740 |  | 12.9 |  |  |  |  |  |  |  |  |  |  |  |  |  |  |  | Activity (Rattus norvegicus [19]): inactive; Activity (Rattus norvegicus [20]): 63.55%; Activity (Rattus norvegicus [21]): 24.36%
